Reference: ChEMBL document CHEMBL4513216, “Probing the Open Global Health Chemical Diversity Library for Multistage-Active Starting Points for Next-Generation Antimalarials” (ACS Infect Dis, 2020)

assay: Toxicity liver stage against HepG2, at 10uM; format: cell-based; set-up: test concentration 10 uM, cell line HepG2-A16-CD81EGFP; conditions: human, HepG2-A16-CD81EGFP cells; read-out: INHIBITION
Procedure, shortened: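 Uninfected HepG2-A16-CD81EGFP cells, 3 × 10^3 per well, 1536-well, plated on prespotted compound at 10 μM final, parasite-free screening media added to match infected plates; puromycin 10 μM positive, DMSO 0.5% negative; run in parallel with 48 h PbLuc assay at 37 °C, 5% CO2; viability by CellTiter-Glo luminescence, normalized to controls.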

Row | SMILES | cytotoxicity at 10 µM
1 | O=C(Nc1ccccc1)[C@H]1O[C@H](CCN2CCNCC2)CC[C@@H]1O | -7.49%
2 | CCS(=O)(=O)N1CCc2ccc(NC(=O)NCc3ccccc3)cc21 | 10.9%
3 | CC(C)n1ncc2c1NC(=O)CC21C(=O)Nc2c(Cl)cc(Br)cc21 (stereo not drawn) | -5.15%
4 | CC1CCN(S(=O)(=O)c2cccn(CC(=O)NC(C)(C)C)c2=O)CC1 | 0.00219%
5 | COc1ccc(S(=O)(=O)NCC(c2cccn2C)N(C)C)c(C)c1 (stereo not drawn) | 7.78%
6 | O=C(C1CCCC1)N1CC(c2nc(Cc3ccccc3)no2)C1 | 4.84%
7 | CSCC(C)(O)CNS(=O)(=O)c1ccc(Br)cc1 (stereo not drawn) | -1.61%
8 | O=C(O)CC(CC(=O)NCc1ccsc1)c1cccs1 (stereo not drawn) | -8.43%
9 | CC(=O)c1ccc(S(=O)(=O)Nc2cnn(C3CCOCC3)c2)cc1 | -2.25%
10 | O=C(NC1CC1)N1CC[C@@H](O)[C@@H]1Cc1ccccc1 | 1.91%
11 | CCCS(=O)(=O)N1Cc2nccn2CC(Cn2cccn2)C1 (stereo not drawn) | -120%
12 | CN(C)c1nccc(N2CCO[C@H]3CN(Cc4ccco4)C[C@H]32)n1 | -122%
13 | COCCNC(=O)c1cn(C(C)(C)C)c2ncccc12 | 2.74%
14 | Cc1ccc(C2CCCCCN2Cc2cn(C)nc2C)cc1 (stereo not drawn) | -8.56%
15 | Cc1cnc(N2CC3(CCN(C(=O)c4ccoc4)C3)C2)nc1 | -10.1%
16 | CN1C[C@H]2CCN(C(=O)NC3CCCC3)CC[C@H]2S1(=O)=O | 2.66%
17 | CC(C)Nc1nc(O)cc(C2CC(=O)N(C3CCCCC3)C2)n1 (stereo not drawn) | 4.5%
18 | Fc1ccc2[nH]c3c(c2c1)CCN1C(c2ccccn2)N2CCC31CC2 (stereo not drawn) | 6.16%
19 | Cc1nonc1CN(C)Cc1cnn(-c2ccc(F)cc2)c1 | -16.3%
20 | CN1CCCC1c1ccnc(-c2ccccc2)n1 (stereo not drawn) | 2.77%
21 | Cc1cccc(CNC(Cc2ccsc2)c2nccs2)n1 (stereo not drawn) | 2.83%
22 | Cn1cc(C(=O)N2CCN(c3ccccc3)CC2)ccc1=O | -0.408%
23 | O=C(C1CCC1)N1CCOc2cccc(F)c21 | 0.877%

Row | SMILES | cytotoxicity at 10 µM
24 | CC(C)(C)c1cc(NC(=O)CN(Cc2cccs2)Cc2cccs2)on1 | 14.2%
25 | CCCc1c(C(=O)N2CCN(Cc3ccccn3)CC2)cnn1C | -1.96%
26 | CCc1noc(C(C)N2CCC(NS(=O)(=O)c3cccs3)CC2)n1 (stereo not drawn) | 8.45%
27 | COc1cccc(COC(C)C(=O)N(C)Cc2nnc3n2CCC3)c1 (stereo not drawn) | 6.32%
28 | CC(C)CCN(C)Cn1ncc2cn(-c3ccccc3)nc2c1=O | 6.72%
29 | Cc1ccc(C(C)NC(=O)CSCC(N)=O)cc1 (stereo not drawn) | 3.37%
30 | O=c1n(CCNCc2ccc3ccccc3c2)nc2ccccn12 | 18.6%
31 | Cc1ccc(C(C)NCCc2nccn2Cc2ccccc2)o1 (stereo not drawn) | 1.98%
32 | COCCNC(=O)NC(c1ccccc1)c1ccccc1OC (stereo not drawn) | -0.238%
33 | CCN(C(=O)CN1CCCC1c1c(C)nn(C)c1OC)C1CC1 (stereo not drawn) | -0.54%
34 | CC1CCCN(CCCNC(=O)Cc2csc(-c3ccoc3)n2)C1 (stereo not drawn) | 3.39%
35 | CC(C)(C)n1ncc2c(=O)[nH]c(N3CC(O)C3)nc21 | -8.61%
36 | CCC(C)(NCC(=O)NC(C)C)c1nccs1 (stereo not drawn) | 3.26%
37 | CC(C)CN1CCC(NC(=O)c2ccc(F)cc2Cl)CC1 | -17.1%
38 | CC(CN1CCOCC1)NC(=O)c1cc(Cl)c2c(c1)OCCO2 (stereo not drawn) | -1.4%
39 | Cc1ccc(OCCN(C)Cc2cscn2)cc1 | 0.51%
40 | O=C(Nc1nncs1)N(Cc1cccc(F)c1)C1CC1 | 47.6%
41 | O=C(Nc1ccc(F)cc1)NC1(CCO)CCOCC1 | 22.3%
42 | CC1CN(C(=O)c2ccn(C)c(=O)c2)c2ccccc2NC1=O (stereo not drawn) | 2.94%
43 | COc1ccc(Cl)cc1-c1cc(NC(=O)C2COCCO2)[nH]n1 (stereo not drawn) | -29.1%
44 | NC(=O)NC(=O)CNC1(c2ccc(Cl)cc2)CCC1 | 9.23%
45 | Cc1ccc(-n2nc(C)cc2N)nn1 | 16%
46 | COCCOc1cc(C(=O)N2CC(C)c3ccccc32)ccn1 (stereo not drawn) | 2.16%

Row | SMILES | cytotoxicity at 10 µM
47 | N#CC1(NC(=O)Cn2nnc(-c3cc4ccccc4o3)n2)CCCC1 | 0.696%
48 | Clc1ccc(CN2CCN(Cn3nccc3-c3cccnc3)CC2)s1 | 8.64%
49 | Cc1cc(C)n(-c2cncc(NCCNC(=O)C(C)C)n2)n1 | -2.91%
50 | COCc1nc(NCC2CCS(=O)(=O)C2)c2cnn(C)c2n1 (stereo not drawn) | -5.97%
51 | Cc1cccnc1CCNC(=O)CC1C(=O)NCCN1CCC(C)C (stereo not drawn) | 9.01%
52 | Cc1nc(O)cc(CCNc2nccc(CCC(F)(F)F)n2)n1 | -149%
53 | O=C(c1ccc(Cn2cnnn2)cc1)N1CCC(c2ccncc2)CC1 | 0.571%
54 | COCc1noc(CN2CC(Cc3ccccc3)CC2=O)n1 (stereo not drawn) | -0.472%
55 | CCn1nc(C)c(NC(=O)CN(C)C(C)c2nccs2)c1C (stereo not drawn) | -143%
56 | CCCn1ncc(C(=O)NCc2n[nH]c3c2CCCCC3)c1C | 8.72%
57 | CN(Cc1cc(C(C)(C)C)n[nH]1)C(=O)c1ccccc1C1CCNC1 (stereo not drawn) | -2.32%
58 | COCCc1noc(Cn2ccc3ncccc3c2=O)n1 | -2.59%
59 | Cn1cnnc1CN1CCC2(CCCN(C3CCCCC3)C2=O)C1 (stereo not drawn) | -117%
60 | CC(C)(O)CCc1cccc(C(=O)NCCC2CCOC2)c1 (stereo not drawn) | -1.94%
61 | Cc1nc(C(C)N(C)Cc2nc(CCC(C)C)no2)c(C)s1 (stereo not drawn) | -4.76%
62 | Cc1ccc2oc(CN3CCC(C(=O)O)(n4ccnc4)CC3)c(C)c2c1 | -9.06%
63 | O=C(c1cccc(S(=O)(=O)NCCc2ccccn2)c1)N1CCOCC1 | -0.764%
64 | COCCC1(CO)CCCN(Cc2ccncc2)C1 (stereo not drawn) | -141%
65 | O=C(CC1CNCCO1)N1CCC(c2cc(N3CCCC3)ncn2)CC1 (stereo not drawn) | 5.81%
66 | Cn1cc(-c2cc(C(F)F)n3nc(CCC(=O)O)nc3n2)cn1 | 1.61%
67 | Cc1nc(C2CCCN(C(=O)CCCn3cccn3)C2)sc1C (stereo not drawn) | -0.317%
68 | COc1ccnc(N2CCN(CC(=O)N3CCC(C)CC3)CC2)n1 | -3.63%
69 | Cn1ccnc1CN1CCCN(C(=O)c2ccc(O)nc2)CC1 | -26.3%

Row | SMILES | cytotoxicity at 10 µM
70 | COCCCN1CCN(CCOC)C(C)C1 (stereo not drawn) | -13.4%
71 | Cc1nc(CN(C)C2CCN(CC3CCCC3)C2)no1 (stereo not drawn) | -5%
72 | O=C(CN1CCN(c2nccs2)CC1)Nc1cccnc1 | -4.23%
73 | Cc1cccc(-c2ccc(C(=O)NCC3CCCOC3)c(=O)[nH]2)c1 (stereo not drawn) | -15.7%
74 | c1ncn(CC2CCCN(Cc3cn4ccsc4n3)C2)n1 (stereo not drawn) | -7.04%
75 | Cc1occc1CNC(=O)N1CCC(Cc2cnn(C)c2)C1 (stereo not drawn) | -11.1%
76 | Cc1ncsc1C(=O)N(C)Cc1ccsc1 | -9.8%
77 | c1ccc(-c2noc(CN3CCCC(Cn4cncn4)C3)n2)nc1 (stereo not drawn) | 3.12%
78 | Cc1cc(CN2CCN(C(=O)NCc3ccc(C)s3)CC2)on1 | -4.56%
79 | CC(C)c1noc(CN2CCC(c3ccnn3CCO)CC2)n1 | -18.6%
80 | Clc1ccc(-c2nc(CN3CCCC3Cn3cncn3)co2)cc1 (stereo not drawn) | -1.66%
81 | COc1ncccc1CNC(=O)N1CCCC1c1ccsc1 (stereo not drawn) | -15.9%
82 | Cc1cc(C)n(C2CN(CC(O)c3ccc(C(F)(F)F)cc3)C2)n1 (stereo not drawn) | -5.94%
83 | CC(C)c1nc(CN2CCCN(Cc3nccn3C)CC2)no1 | 1.13%
84 | Cc1cc(C2CCCN(C(=O)COc3cc(C)on3)C2)n[nH]1 (stereo not drawn) | -3.87%
85 | Cc1ccc(CNCC2CCN(CC(O)c3ccccc3)CC2)o1 (stereo not drawn) | -3.33%
86 | COCCC(=O)N1CCCN(Cc2nccn2C(C)C)CC1 | -10.1%
87 | COCc1nc(C(=O)N2CCCC2c2cccc(C)c2)cs1 (stereo not drawn) | -8.93%
88 | CC(C)C(=O)NCc1ccc(N2CCCC2)nc1 | -18.4%
89 | CCCc1nc(C)c(C(=O)NCCNc2ncccc2C#N)s1 | -19.5%
90 | COCCCNC(=O)Nc1ccc(F)c(C(N)=O)c1 | -12.9%
91 | Cc1cnn(CC2CCCCN2c2nn3cc(C)nc3s2)c1 (stereo not drawn) | -18.4%
92 | CCCc1n[nH]c(C2CN(CCc3cccs3)CCO2)n1 (stereo not drawn) | 4.1%

Row | SMILES | cytotoxicity at 10 µM
93 | Cc1ccc(CC(=O)N2CCCN(Cc3nccn3C)CC2)cn1 | -22.3%
94 | CN1CCN(C2CCN(Cc3nnc(C(C)(C)C)o3)CC2)C1=O | -16.2%
95 | O=C(NCCCNc1ccc(C(F)(F)F)cn1)c1ccc(F)cc1F | 3.61%
96 | Cc1ccc(C(=O)Nc2cc(F)ccc2OCC2CCCO2)cn1 (stereo not drawn) | 0.207%
97 | CCc1nc(CC(=O)N2CCCC2CN2CCCC2)cs1 (stereo not drawn) | 7.27%
98 | COc1cccc(Nc2nc(C3CCCNC3)c3ccccn23)c1 (stereo not drawn) | -0.47%
99 | O=C1COC2(CCN(Cc3ccoc3)CC2)CN1c1ccccc1 | -122%
100 | O=c1cccnn1CC1CN(CC2CCCC2)Cc2nccn2C1 (stereo not drawn) | 5.03%
101 | Cc1ccc2c(c1)C(NC(=O)N(C)C)CC21CCN(C)CC1 (stereo not drawn) | 10.4%
102 | O=C(c1cscn1)N1CC[C@@H]2[C@@H]1CCN2C1CCOCC1 | 2.11%
103 | Cc1ccc(C(N)c2cccc(S(C)(=O)=O)c2)c(C)c1 (stereo not drawn) | -6.44%
104 | CNC(=O)[C@H]1C[C@@H]2CN(S(=O)(=O)c3cccc(F)c3)C[C@@H]2N1C | -4.94%
105 | Cc1nc(CN2CCN(C3CCOC3)Cc3cccnc32)cs1 (stereo not drawn) | 8.91%
106 | CN(C)C(=O)[C@@H]1C[C@H]2OCC[C@H]2N(CCOc2ccc(Cl)cc2)C1 | -124%
107 | Cc1noc(C)c1CN1CCO[C@H]2CN(Cc3cnn(C)c3)C[C@H]21 | -0.292%
108 | Cn1cccc1C(=O)N1CCC2(CC1)CC(N1CCOCC1)C2 | -8.25%
109 | O=C([C@@H]1C[C@@H]2CCN(C3CCOCC3)C[C@@H]2O1)N1CCCC1 | 6.81%
110 | COCCN1CC[C@@H]2O[C@@H](COCC(=O)N3CCCC3)CC[C@@H]21 | -18.1%
111 | CCc1c(C)[nH]c(C2(N)CCCC2)nc1=O | -0.327%
112 | COC1COC2(CCN(Cc3cccc(C#N)c3)CC2)C1 (stereo not drawn) | -1.75%
113 | N#Cc1ccc(C(=O)O)nc1C=Cc1cccc(F)c1 | 8%
